Experimental findings from ChEMBL document CHEMBL1155372, “Design and synthesis of novel deoxybenzoin derivatives as FabH inhibitors and anti-inflammatory agents” (Bioorg Med Chem Lett, 2010) are described below.

Structures are written as SMILES. ≈ marks a conversion by molar mass, not a printed value. Calls of active or inactive are those of the source. No cut-off for these calls is given here. Bounds are passed on as bounds.

Series [1] deals with AGS. Kind of series: Inhibition of Escherichia coli-stimulated IL-8 production in human AGS cells at 15 to 60 umol/L after 12 hrs by ELISA. Type of series: functional, cell-based. The method, boiled down: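 AGS gastric mucosal cells stimulated with Escherichia coli water extract to induce IL-8 production, with agent added at 15, 30 and 60 μmol L⁻¹. IL-8 released was measured in pg mL⁻¹ and compared with extract-stimulated control. Values are means ± SEM of 3–5 experiments.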
(In general: ELISA stands for enzyme-linked immunosorbent assay.)

The subject of series [2] is AGS. Kind of series: Cytotoxicity against human AGS cells at 15 to 60 umol/L after 48 hrs by MTT assay. Type of series: cell-based. The method, boiled down: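 AGS gastric cells incubated with test agent at serial concentrations of 15, 30 and 60 μmol L⁻¹. Viability read by MTT assay 48 h later. Values are means ± SEM of 4–6 experiments.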
In general terms: Tetrazolium dyes change colour on reduction, which living cells bring about.

For another series, the system named is Bacillus subtilis. The series can be described thus: Antibacterial activity against Bacillus subtilis ATCC 6633. Type of series: functional.
The test system of the next series is Pseudomonas aeruginosa. The series can be described thus: Antibacterial activity against Pseudomonas aeruginosa ATCC 2785. Type of series: functional.
The test system of a further series is Candida albicans. Kind of series: Antifungal activity against Candida albicans ATCC 10231. Type of series: functional.
A further series concerns Aspergillus niger. The series can be described thus: Antifungal activity against Aspergillus niger ATCC 16404. Format: functional.
The next series relates to Staphylococcus aureus. Kind of series: Antibacterial activity against Staphylococcus aureus ATCC 6538. Format: functional.
Another series deals with Escherichia coli. The series can be described thus: Antibacterial activity against Escherichia coli ATCC 35218. Type of series: functional.
Another series relates to Trichophyton rubrum. Kind of series: Antifungal activity against Trichophyton rubrum ATCC 10218.
A short description of series [3]: Inhibition of Escherichia coli FabH expressed after 25 mins by liquid scintillation counting.

On to `CC(=O)Oc1ccccc1C(=O)O` [ASPIRIN], for which, in the series on AGS [1], the inhibition result was “Active”. The Activity entry with AGS [2] is “Non-toxic”.
Take `Cc1ccc(/N=C(/Cc2ccc(F)cc2)c2ccc(O)c(O)c2O)cc1`: the MIC (as a rule, the least concentration at which growth counts as inhibited) against Bacillus subtilis is 50 µg/mL (≈ 142 µM); against Pseudomonas aeruginosa, 50 µg/mL (≈ 142 µM); in the series on Candida albicans, greater than 50 µg/mL; with Aspergillus niger it was greater than 50 µg/mL; with Staphylococcus aureus it was 50 µg/mL (≈ 142 µM); with Escherichia coli it was 50 µg/mL (≈ 142 µM). Also, the MIC in the series with Trichophyton rubrum is greater than 50 µg/mL. Also, in the series on AGS [1], the inhibition result is “inactive”.
`O=[N+]([O-])c1ccc(/N=C(/Cc2ccc(F)cc2)c2ccc(O)cc2O)cc1`: the MIC against Bacillus subtilis is 50 µg/mL (≈ 136 µM); against Pseudomonas aeruginosa it was 12.5 µg/mL (≈ 34.1 µM); against Candida albicans, greater than 50 µg/mL; in the series with Aspergillus niger, greater than 50 µg/mL; with Staphylococcus aureus it was 50 µg/mL (≈ 136 µM); against Escherichia coli it was 6.25 µg/mL (≈ 17.1 µM). The MIC with Trichophyton rubrum is greater than 50 µg/mL. The IC50 – broadly, the point on the concentration scale where inhibition reaches its midpoint – in series [3] is 28.7 µM.
For the compound `O=[N+]([O-])c1ccc(/N=C(/Cc2ccc(Cl)cc2)c2ccc(O)cc2O)cc1`, the MIC against Bacillus subtilis was 25 µg/mL (≈ 65.3 µM); in the series with Pseudomonas aeruginosa it was 6.25 µg/mL (≈ 16.3 µM); in the series on Candida albicans, greater than 50 µg/mL; against Aspergillus niger it was greater than 50 µg/mL; in the series with Staphylococcus aureus it was 12.5 µg/mL (≈ 32.7 µM); in the series with Escherichia coli it was 6.25 µg/mL (≈ 16.3 µM). In addition, in the series with Trichophyton rubrum, the MIC was greater than 50 µg/mL. The IC50 in [3] worked out at 8.7 µM.
As to `Cc1ccc(/N=C(/Cc2ccc(Cl)cc2)c2ccc(O)cc2O)cc1`, the minimal inhibitory concentration (MIC) in the series with Bacillus subtilis is 25 µg/mL (≈ 71.1 µM); with Pseudomonas aeruginosa, 12.5 µg/mL (≈ 35.5 µM); against Candida albicans, greater than 50 µg/mL; in the series on Aspergillus niger it was greater than 50 µg/mL; against Staphylococcus aureus, 12.5 µg/mL (≈ 35.5 µM); against Escherichia coli, 12.5 µg/mL (≈ 35.5 µM). The compound further displayed an MIC in the series with Trichophyton rubrum greater than 50 µg/mL. The compound further registered an IC50 in [3] of 15.1 µM.
As for `Oc1ccc(/C(Cc2ccc(Cl)cc2)=N\c2ccc(Cl)cc2)c(O)c1`, the MIC was 25 µg/mL (≈ 67.2 µM) in the series with Bacillus subtilis; 1.56 µg/mL (≈ 4.2 µM) against Pseudomonas aeruginosa; greater than 50 µg/mL in the series on Candida albicans; greater than 50 µg/mL with Aspergillus niger; 25 µg/mL (≈ 67.2 µM) with Staphylococcus aureus; 0.78 µg/mL (≈ 2.1 µM) against Escherichia coli. The same compound returned an MIC with Trichophyton rubrum greater than 50 µg/mL. In addition, in the series on AGS [2], the Activity entry is “Non-toxic”. The compound also showed an IC50 in series [3] of 1.8 µM.
Regarding `Cc1ccc(/N=C(/Cc2ccc(F)cc2)c2ccc(O)cc2O)cc1`, the MIC is 25 µg/mL (≈ 74.5 µM) against Bacillus subtilis; 25 µg/mL (≈ 74.5 µM) against Pseudomonas aeruginosa; greater than 50 µg/mL against Candida albicans; greater than 50 µg/mL in the series on Aspergillus niger; 25 µg/mL (≈ 74.5 µM) against Staphylococcus aureus; 25 µg/mL (≈ 74.5 µM) in the series on Escherichia coli. In the series with Trichophyton rubrum, this compound returned an MIC greater than 50 µg/mL. The compound further returned an IC50 in series [3] of 35.3 µM.
